Source: ChEMBL document CHEMBL3407388, “Synthesis, anticancer activity and molecular docking studies on a series of heterocyclic trans-cyanocombretastatin analogues as antitubulin agents” (2015)

Assays:
[1] = test system: CCRF-CEM; test: Cytotoxicity against human CCRF-CEM cells assessed as growth inhibition after 48 hrs by SRB assay; assay type: functional
Method in brief: (§1)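 NCI 60-cell panel; compounds passing a single-dose screen (10−5 M, 48 h) were tested at five 10-fold dilutions (10−4 to 10−8 M) with 48 h drug exposure. GI50 is the molar concentration giving 50% reduction in net cell growth relative to cell numbers on day 0.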

[2] = test system: SR; test: Cytotoxicity against human SR cells assessed as growth inhibition after 48 hrs by SRB assay; assay type: functional
[3] = test system: A549; test: Cytotoxicity against human A549 cells assessed as growth inhibition after 48 hrs by SRB assay; assay type: functional; conditions: A549, 48 h; method in brief: as §1
[4] = Cytotoxicity against human EKVX cells assessed as growth inhibition after 48 hrs by SRB assay; assay type: functional; method in brief: as §1
[5] = test system: HOP-62; test: Cytotoxicity against human HOP62 cells assessed as growth inhibition after 48 hrs by SRB assay; assay type: functional; conditions: HOP-62, 48 h; method in brief: as §1
[6] = test system: HOP-92; test: Cytotoxicity against human HOP92 cells assessed as growth inhibition after 48 hrs by SRB assay; assay type: functional; conditions: HOP-92, 48 h; method in brief: as §1
[7] = test system: NCI-H322M; test: Cytotoxicity against human NCI-H322M cells assessed as growth inhibition after 48 hrs by SRB assay; assay type: functional; method in brief: as §1
[8] = test system: NCI-H522; test: Cytotoxicity against human NCI-H522 cells assessed as growth inhibition after 48 hrs by SRB assay; assay type: functional; conditions: NCI-H522, 48 h; method in brief: as §1
[9] = test system: Malme-3M; test: Cytotoxicity against human MALME-3M cells assessed as growth inhibition after 48 hrs by SRB assay; assay type: functional; method in brief: as §1
[10] = test system: SK-MEL-2; test: Cytotoxicity against human SK-MEL-2 cells assessed as growth inhibition after 48 hrs by SRB assay; assay type: functional; conditions: SK-MEL-2, 48 h; method in brief: as §1
[11] = test system: SK-MEL-28; test: Cytotoxicity against human SK-MEL-28 cells assessed as growth inhibition after 48 hrs by SRB assay; assay type: functional; conditions: SK-MEL-28, 48 h; method in brief: as §1
[12] = Cytotoxicity against human UACC257 cells assessed as growth inhibition after 48 hrs by SRB assay; assay type: functional; conditions: UACC-257, 48 h
[13] = test system: ACHN; test: Cytotoxicity against human ACHN cells assessed as growth inhibition after 48 hrs by SRB assay; assay type: functional; method in brief: as §1
[14] = test system: RXF 393; test: Cytotoxicity against human RXF393 cells assessed as growth inhibition after 48 hrs by SRB assay; assay type: functional; conditions: RXF 393, 48 h; method in brief: as §1
[15] = Cytotoxicity against human Hs578T cells assessed as growth inhibition after 48 hrs by SRB assay; assay type: functional; conditions: Hs-578T; method in brief: as §1
[16] = test system: T47D; test: Cytotoxicity against human T47D cells assessed as growth inhibition after 48 hrs by SRB assay; assay type: functional
[17] = test system: MDA-MB-468; test: Cytotoxicity against human MDA-MB-468 cells assessed as growth inhibition after 48 hrs by SRB assay; assay type: functional; conditions: MDA-MB-468, 48 h; method in brief: as §1
[18] = test system: MV4-11; test: Anti-leukemic activity against human MV4-11 cells assessed as cell dead after 24 to 48 hrs by annexin V-FITC/7-AAD staining-based flow cytometric analysis; assay type: functional; conditions: read-out: LD50 (the source's name)
Method in brief: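 MV4-11 cells grown in IMDM with 10% FBS, penicillin and streptomycin, seeded at 5 × 10^5/ml and treated. At 24 and 48 h they were stained with annexin V-FITC plus 1 μg/ml 7-AAD. Percent dead cells (annexin V+) was read by flow cytometry and expressed relative to the DMSO vehicle control.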

[19] = target: Tubulin (Homo sapiens) (UniProt P68371+Q9H4B7+P0DPH7+P68366+Q13509+Q71U36+P04350+Q3ZCM7+P07437+P68363+Q9BQE3+Q6PEY2+Q13885+Q9BVA1+Q9BUF5); test: Inhibition of tubulin polymerization in human MV4-11 cells at 50 nM after 2 hrs by immunoblot analysis relative to control; assay type: cell-based
Method in brief: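 MV4-11 AML cells were exposed for 2 h to 25, 50 or 100 nM compound. Free tubulin (supernatant) and polymerized tubulin (pellet) were separated and detected by anti-tubulin immunoblot.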

| Compound | GI50 [1] [nM] | GI50 [2] [nM] | GI50 [3] [nM] | GI50 [4] [nM] | GI50 [5] [nM] | GI50 [6] [nM] | GI50 [7] [nM] | GI50 [8] [nM] | GI50 [9] [nM] | GI50 [10] [nM] | GI50 [11] [nM] | GI50 [12] [nM] | GI50 [13] [nM] | GI50 [14] [nM] | GI50 [15] [nM] | GI50 [16] [nM] | GI50 [17] [nM] | CC50 [18] [nM] | inhibition [19] [%] |
| --- | --- | --- | --- | --- | --- | --- | --- | --- | --- | --- | --- | --- | --- | --- | --- | --- | --- | --- | --- |
| COc1cc(/C(C#N)=C/c2cc3ccccc3o2)cc(OC)c1OC | 24 | < 10 | < 10 | 59 | < 10 | < 10 | < 10 | < 10 | 59900 | < 10 | < 10 | 63200 | 217 | < 10 | < 10 | 4340 | 22 | 47 | > 50 |
| COc1cc(/C(C#N)=C/c2nc3ccccc3s2)cc(OC)c1OC | 55 | 107 | 379 | – | 1930 | – | 2290 | 22 | 515 | 287 | 1810 | > 100000 | 89 | 148 | 1290 | – | 84 | 233 | – |
| COc1ccc2[nH]cc(/C=C(\C#N)c3cc(OC)c(OC)c(OC)c3)c2c1 | 64 | 27 | 86 | 485 | 133 | 83 | 44 | 86 | 5850 | – | 92 | 10700 | 1660 | 33 | 124 | 65 | 35 | 467 | – |
| COc1ccc(/C(C#N)=C/c2cc3ccccc3o2)cc1OC | 777 | 470 | 520 | – | 2290 | 1130 | 6180 | 438 | 629 | 487 | 3510 | 18000 | 12400 | 1300 | 1880 | 996 | 421 | > 20000 | – |
| COc1cc(/C(C#N)=C/c2coc3ccccc23)cc(OC)c1OC | 1410 | 681 | 665 | – | 6980 | 3020 | 19100 | 261 | 868 | 304 | 1610 | – | 1940 | 496 | 2030 | 811 | 237 | 4530 | – |
| COc1cc(/C(C#N)=C/c2c[nH]c3ccccc23)cc(OC)c1OC | 58 | 22 | 78 | 596 | 82 | 1010 | – | 37 | 12500 | – | 90 | 11300 | 1760 | 36 | 131 | 58 | 41 | 565 | – |
| COc1cc(OC)cc(/C(C#N)=C/c2c[nH]c3ccccc23)c1 | 42 | 33 | 61 | 478 | 273 | 68 | – | 27 | – | 51 | 81 | – | – | 83 | 611 | – | 51 | 375 | – |
| COc1cc(/C(C#N)=C/c2cc3ccccc3n2Cc2ccc(C#N)cc2)cc(OC)c1OC | 136 | – | 76 | – | 92 | 77 | 465 | 33 | – | 528 | 161 | 62 | 79 | 55 | 92 | 95200 | 41 | 369 | – |
| COc1ccc(/C(C#N)=C/c2c[nH]c3ccccc23)cc1OC | 2740 | 1450 | 5160 | 18500 | 8690 | 5260 | 24300 | 3050 | 9910 | 4700 | 6250 | 11900 | 23700 | 4480 | 12900 | 6830 | – | > 20000 | – |
| COc1cc(OC)cc(/C(C#N)=C/c2nc3ccccc3s2)c1 | – | 402 | – | – | 3350 | 534 | > 10000 | – | 699 | 958 | 1980 | – | 518 | 551 | 2010 | 1180 | 2040 | 4340 | – |
| COc1cc(/C(C#N)=C/c2cc3ccccc3[nH]2)cc(OC)c1OC | 17 | < 10 | < 10 | 1160 | < 10 | < 10 | – | < 10 | 8280 | < 10 | – | 1060 | < 10 | < 10 | < 10 | 2500 | 22 | 44 | > 50 |
| COc1ccc(/C(C#N)=C/c2cc3ccccc3[nH]2)cc1OC | 62 | 42 | 114 | 307 | – | 58 | 735 | 49 | – | 312 | 1940 | 27000 | 82 | 151 | 133 | 573 | 350 | – | – |
